Test results from the array DNA melting data of Ke et al. (doi:10.1101/2024.01.08.574731).

Key:
[1] = melting temperature; fluorescence melt of hairpins on a sequencing array, two-state fit, raised by 9.35 °C to match UV melts; conditions: sodium 0.088 M
Summary of the method: (§1)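 To match UV melts, fitted temperatures were raised by 9.35 °C. These fits were bootstrapped two-state models that gave melting temperature and folding enthalpy, combined by inverse variance over four replicates. The input was normalised Cy3 fluorescence of library hairpins with annealed Cy3 and quencher oligos on a sequenced MiSeq flow cell, imaged in 50 mM Na-HEPES pH 8.0, 25 mM NaCl in 2.5 °C steps up to 60 °C.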

[2] = folding enthalpy; higher = less favourable; fluorescence melt of hairpins on a sequencing array, two-state fit; conditions: sodium 0.088 M
Summary of the method: as §1

Row | Sequence | Tm [1] [°C] | folding enthalpy [2] [kcal/mol]
1 | GTGTGCCGAAAGGCCCAC (((.(((....))).))) | 53.1 | -25.3
2 | GTGTGCCGAAAGGCTCAC (((.(((....))).))) | 61.2 | -31.5
3 | GTGTGCGAAAGCAAGCAC ((((((....)))..))) | 43.5 | -18.9
4 | GTGTGCGAAAGCACCCAC ((((((....)))..))) | 39.3 | -8.11
5 | GTGTGCGGAAACGTGCAC (((..((....))..))) | 52.9 | -38.2
6 | GTGTGGCGAAAGCCTCAC (((.(((....))).))) | 58.9 | -29.7
7 | GTGTGTGGAAACACATAC ((.((((....)))).)) | 50 | -20.3
8 | GTGTGTGGAAACACGCAC (((.(((....))).))) | 58.7 | -40
9 | GTGTGTGGAAACGCACAC (((((.(....).))))) | 56.5 | -36.2
10 | GTGTTACGAAAGTAGCAC (((.(((....))).))) | 53.9 | -35.7
11 | GTGTTAGGAAACTGACAC ((((.((....)).)))) | 46.1 | -33.8
12 | GTGTTCCGAAAGGACAC (((.(((....)))))) | 53.8 | -32.8
13 | GTGTTCGAAAGAAACCAC ((((((....)))..))) | 27.4 | -10.4
14 | GTGTTCGAAAGAAAGCAC ((((((....)))..))) | 27.5 | -12.8
15 | GTGTTCGAAAGAAGGCAC ((((((....)))..))) | 28.6 | -22
16 | GTGTTCGCGAAAGCGCAC (((..(((....)))))) | 45.2 | -18.1
17 | GTGTTCGGAAACGAGCAC (((.(((....))).))) | 53.8 | -40.4
18 | GTGTTCGGAAACGAGTAC ((..(((....)))..)) | 31.2 | -18.9
19 | GTGTTGACGAAAGTCCAC (((..(((....)))))) | 41.6 | -19.6
20 | GTGTTGGGAAACCAATGC (..((((....))))..) | 38 | -25.2
21 | GTGTTGTCGAAAGACCAC (((..(((....)))))) | 42.4 | -21.6
22 | GTGTTTCGAAAGAAGCAC (((.(((....))).))) | 51 | -38.1
23 | GTGTTTGGAAACGAACAC (((((.(....).))))) | 49.5 | -35.8

Row | Sequence | Tm [1] [°C] | folding enthalpy [2] [kcal/mol]
24 | GTTAAACGAAAGTTAAAC (((.(((....))).))) | 34.2 | -17.7
25 | GTTAAAGGAAACTTTAAC (((((((....))))))) | 46.6 | -34.6
26 | GTTAAGACGAAAGTCAAC (((..(((....)))))) | 30.1 | -11.8
27 | GTTAATCGAAAGATAAAC (((.(((....))).))) | 31.6 | -20.7
28 | GTTAATGGAAACATTAGC (.(((((....))))).) | 34.8 | -20.7
29 | GTTACCCGAAAGGGCAAC (((.(((....))).))) | 47.3 | -24.4
30 | GTTACCCGAAAGGGGAAC (((.(((....))).))) | 61.5 | -32.2
31 | GTTACCGAAAGGTATAAC ((((((....)))..))) | 31.1 | -11.7
32 | GTTACCGAAAGGTGCAAC ((((((....)))..))) | 27.3 | -8.88
33 | GTTACCGGAAACGATAAC ((((.((....)).)))) | 36.1 | -26.6
34 | GTTACCGGAAACGGCAAC (((.(((....))).))) | 44 | -24.6
35 | GTTACCGGAAACGGTAGC (.(((((....))))).) | 50.4 | -18.9
36 | GTTACGCGAAAGCGCAAC (((.(((....))).))) | 49.3 | -19.4
37 | GTTACGGGAAACCATAAC ((((.((....)).)))) | 30 | -15.6
38 | GTTACTCGAAAGAGCAAC (((.(((....))).))) | 43.3 | -27.5
39 | GTTACTGGAAACAGCAAC (((.(((....))).))) | 36 | -28
40 | GTTAGACGAAAGTCAAAC (((.(((....))).))) | 43.6 | -18.6
41 | GTTAGACGAAAGTCAAC (((.(((....)))))) | 43 | -13.4
42 | GTTAGAGGAAACCCTAAC (((((.(....).))))) | 31.9 | -17.9
43 | GTTAGCCGAAAGGCAAAC (((.(((....))).))) | 48.6 | -18.1
44 | GTTAGCGAAAGCTCGAAC ((((((....)))..))) | 22.9 | -7.85
45 | GTTAGCGCGAAAGCGAAC (((..(((....)))))) | 27.7 | -6.83
46 | GTTAGCGGAAACGCTAGC (.(((((....))))).) | 49.3 | -16.1

Row | Sequence | Tm [1] [°C] | folding enthalpy [2] [kcal/mol]
47 | GTTAGCGGAAACGTTGAC ((.(.((....)).).)) | 30 | -14.7
48 | GTTAGGCGAAAGCCGAAC (((.(((....))).))) | 55.9 | -19.6
49 | GTTAGGGGAAACCCCAAC (((.(((....))).))) | 37.4 | -19
50 | GTTAGGGGAAACCCTAGC (.(((((....))))).) | 40.7 | -21.5
51 | GTTAGTCGAAAGACCAAC (((.(((....))).))) | 37 | -19.1
52 | GTTAGTGGAAACACCAAC (((.(((....))).))) | 29.3 | -13.3
53 | GTTATAGAAATATAAC ((((((....)))))) | 33.6 | -17.1
54 | GTTATAGGAAACTATGAC ((.((((....)))).)) | 33 | -23
55 | GTTATCCGAAAGGAAAAC (((.(((....))).))) | 40.8 | -25.2
56 | GTTATCGAAAGATAAC ((((((....)))))) | 53.1 | -42.8
57 | GTTATCGAAAGATACAAC ((((((....)))..))) | 23.5 | -9.31
58 | GTTATCGGAAACGATAAC (((((((....))))))) | 57 | -46.2
59 | GTTATCGGAAACGGTAAC ((((.((....)).)))) | 44.9 | -26.8
60 | GTTATGCGAAAGCAAAC (((.(((....)))))) | 36.5 | -14.3
61 | GTTATGGAAACATAAC ((((((....)))))) | 47.5 | -30.3
62 | GTTATGGCGAAAGCCAAC (((..(((....)))))) | 29.5 | -8.21
63 | GTTATTGGAAACAATAGC (.(((((....))))).) | 33.4 | -18.9
64 | GTTATTGGAAACAATGAC ((.((((....)))).)) | 36.9 | -32.5
65 | GTTATTGGAAACAGTAAC ((((.((....)).)))) | 33.4 | -27.5
66 | GTTATTGGAAACGATAAC (((((.(....).))))) | 38.7 | -21.5
67 | GTTCAAGGAAACCTGAAC (((((.(....).))))) | 35.6 | -30.1
68 | GTTCAAGGAAACTTGAGC (.(((((....))))).) | 40.1 | -22.5
